Laboratory results published in ChEMBL document CHEMBL4266056, “Discovery and Pharmacology of a Novel Somatostatin Subtype 5 (SSTR5) Antagonist: Synergy with DPP-4 Inhibition” (ACS Med Chem Lett, 2018).
The source made the active and inactive calls. The rule behind the calls is not given here.

Experiments:
[1] = Half life in rat at 1 mg/kg, iv or 2 mg/kg, po; assay type: ADME, organism-based; conditions: in vivo
Outline: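 Rat pharmacokinetics after separate intravenous (1 mg/kg) and oral (2 mg/kg) dosing. Clearance is reported in mL/kg/min and half-life in hours. Oral bioavailability is given as F (%).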

Pancreatic islet [2] = test: Induction of glucose-dependent insulin secretion in human pancreatic islets at 0.5 to 5 uM preincubated for 30 mins with 16 mM glucose followed by compound addition measured after 60 mins by ELISA; assay type: functional, cell-based
Outline: (§1)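 Isolated pancreatic islets from non-diabetic human donors were incubated with compound at 0.5 or 5 µM in 2 mM (G2) or 16 mM (G16) glucose. Insulin secretion was measured against a DMSO control, with P<0.05 significance.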

[3] = target: Somatostatin receptor type 2 (Homo sapiens, UniProt P30874); test: Antagonist activity at human SSTR2 expressed in CHO-K1 cell membranes; assay type: functional, cell-based
Outline: (§2)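 Counter-screen by filtration membrane binding: competitive displacement of radiolabeled SST-28 from cell membranes expressing human SSTR1, SSTR2, SSTR3 or SSTR4. The IC50 is the mean of at least duplicate experiments within a maximal threefold range.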

[4] = Volume of distribution in rat at 1 mg/kg, iv or 2 mg/kg, po; assay type: ADME, organism-based; conditions: in vivo
[5] = target: Somatostatin receptor type 1 (Homo sapiens, UniProt P30872); test: Antagonist activity at human SSTR1 expressed in CHO-K1 cell membranes; assay type: functional, cell-based; outline: as §2
[6] = Half life in dog at […], iv or 1 mg/kg, po; assay type: ADME, organism-based, Canis lupus familiaris; conditions: in vivo
[7] = Drug uptake in C57BL/6N mouse whole blood at 1 mg/kg, po measured at 3 hrs; assay type: ADME, organism-based; conditions: read-out: Drug uptake
Outline: (§3)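 Whole-blood compound exposure was measured 3 h after oral dosing (0.03-3 mg/kg) in HFD mice run through the OGTT dose titration. Unbound levels were derived using the plasma free fraction.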

Mus musculus [8] = test: Antidiabetic activity in HFD fed C57BL/6N mouse assessed as increase in circulating active GLP-1 levels at 10 mg/kg, po cotreated with DPP4 inhibitor des-fluoro sitagliptin pretreated with compound for 60 mins followed by glucose challenge measured after 120 mins by OGTT; assay type: functional, organism-based
Pancreatic islet [9] = test: Induction of glucagon secretion in human pancreatic islets in presence of glucose by ELISA; assay type: functional, cell-based
Outline: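 In the same human islet incubations, SST-14 and glucagon secretion were monitored alongside insulin.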

Mus musculus [10] = test: Antidiabetic activity in HFD fed C57BL/6N mouse assessed as increase in plasma insulin levels at 10 mg/kg, po pretreated for 60 mins measured 5 mins post glucose challenge by OGTT; assay type: functional, organism-based
Outline: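 The SSTR5 antagonist was given orally at 10 mg/kg, alone or combined with des-fluoro sitagliptin at 10 mg/kg, ahead of an oral glucose challenge. Blood was sampled 5 min after glucose for circulating total GLP-1, active GLP-1[7-36] amide and plasma insulin.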

Mus musculus [11] = test: Antidiabetic activity in HFD fed C57BL/6N mouse assessed as decrease in blood glucose AUC at 0.3 mg/kg administered as single oral dose pretreated for 60 mins followed by glucose challenge measured after 120 mins by OGTT; assay type: functional; set-up: scale not given: the % may be the effect or the level left
Outline: (§4)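 Oral dose titration (0.03-3 mg/kg) in HFD-fed mice, n=8. Dosing was followed by an oral glucose tolerance test. Net blood glucose AUC was expressed as % reduction versus vehicle, with P values versus vehicle.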

[12] = Drug uptake in C57BL/6N mouse whole blood at 0.03 mg/kg, po measured at 3 hrs; assay type: ADME, organism-based; conditions: read-out: Drug uptake; outline: as §3
[13] = Oral bioavailability in dog at 1 mg/kg; assay type: ADME, organism-based, Canis lupus familiaris; conditions: in vivo
Mus musculus [14] = test: Antidiabetic activity in HFD fed C57BL/6N mouse assessed as decrease in blood glucose AUC at 3 mg/kg administered as single oral dose pretreated for 60 mins followed by glucose challenge measured after 120 mins by OGTT; assay type: functional; set-up: scale not given: the % may be the effect or the level left; outline: as §4
[15] = target: Potassium voltage-gated channel subfamily E member 1 (Homo sapiens, UniProt P15382); test: Inhibition of IKs (unknown origin)
[16] = Volume of distribution in rhesus monkey at […], iv or 1 mg/kg, po; assay type: ADME, organism-based, Macaca mulatta; conditions: in vivo
Pancreatic islet [17] = test: Induction of glucose-dependent insulin secretion in human pancreatic islets at 0.5 to 5 uM preincubated for 30 mins with 2 mM glucose followed by compound addition measured after 60 mins by ELISA; assay type: functional, cell-based; outline: as §1
Mus musculus [18] = test: Antidiabetic activity in HFD fed C57BL/6N mouse assessed as decrease in blood glucose AUC at 0.03 mg/kg administered as single oral dose pretreated for 60 mins followed by glucose challenge measured after 120 mins by OGTT; assay type: functional; set-up: scale not given: the % may be the effect or the level left; outline: as §4
[19] = Fraction unbound in human plasma at 0.1 uM using [3H]-labeled compound; assay type: ADME, cell-free
[20] = Unbound plasma concentration in C57BL/6N mouse plasma at 0.03 mg/kg, po measured at 3 hrs; assay type: ADME, organism-based; conditions: in vivo
[21] = Unbound plasma concentration in C57BL/6N mouse plasma at 0.3 mg/kg, po measured at 3 hrs; assay type: ADME, organism-based; conditions: in vivo
Mus musculus [22] = test: Antidiabetic activity in HFD fed C57BL/6N mouse assessed as increase in plasma insulin levels at 10 mg/kg, po cotreated with DPP4 inhibitor des-fluoro sitagliptin pretreated with compound for 60 mins followed by glucose challenge measured after 120 mins by OGTT; assay type: functional, organism-based
[23] = target: T1, Nuclear receptor subfamily 1 group I member 2 (Homo sapiens, UniProt O75469); test: Activation of human PXR; assay type: ADME
T1 sequence (O75469 whole entry): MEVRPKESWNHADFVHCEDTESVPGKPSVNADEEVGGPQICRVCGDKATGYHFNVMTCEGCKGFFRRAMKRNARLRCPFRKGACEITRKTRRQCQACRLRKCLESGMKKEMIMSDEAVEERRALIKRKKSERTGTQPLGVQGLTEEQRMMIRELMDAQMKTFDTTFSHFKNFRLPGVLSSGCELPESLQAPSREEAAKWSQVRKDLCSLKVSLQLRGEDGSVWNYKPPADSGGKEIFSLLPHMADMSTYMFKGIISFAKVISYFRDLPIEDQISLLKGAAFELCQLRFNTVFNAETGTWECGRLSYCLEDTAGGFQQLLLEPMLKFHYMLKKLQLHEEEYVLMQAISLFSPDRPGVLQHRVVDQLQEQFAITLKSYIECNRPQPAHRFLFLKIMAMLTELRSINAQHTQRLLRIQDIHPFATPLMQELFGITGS

Sequence of Somatostatin receptor type 1 (P30872 whole entry): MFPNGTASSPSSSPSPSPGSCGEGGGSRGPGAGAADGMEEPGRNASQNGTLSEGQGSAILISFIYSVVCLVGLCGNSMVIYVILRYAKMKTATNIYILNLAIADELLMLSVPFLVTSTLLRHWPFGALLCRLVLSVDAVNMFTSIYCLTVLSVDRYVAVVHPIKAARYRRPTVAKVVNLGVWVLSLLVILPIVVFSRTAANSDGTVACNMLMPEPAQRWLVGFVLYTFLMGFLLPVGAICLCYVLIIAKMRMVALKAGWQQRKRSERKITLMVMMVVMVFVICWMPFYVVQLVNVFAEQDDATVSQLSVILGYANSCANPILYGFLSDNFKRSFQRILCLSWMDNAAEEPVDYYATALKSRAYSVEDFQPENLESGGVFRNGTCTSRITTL
Sequence of Somatostatin receptor type 2 (P30874 whole entry): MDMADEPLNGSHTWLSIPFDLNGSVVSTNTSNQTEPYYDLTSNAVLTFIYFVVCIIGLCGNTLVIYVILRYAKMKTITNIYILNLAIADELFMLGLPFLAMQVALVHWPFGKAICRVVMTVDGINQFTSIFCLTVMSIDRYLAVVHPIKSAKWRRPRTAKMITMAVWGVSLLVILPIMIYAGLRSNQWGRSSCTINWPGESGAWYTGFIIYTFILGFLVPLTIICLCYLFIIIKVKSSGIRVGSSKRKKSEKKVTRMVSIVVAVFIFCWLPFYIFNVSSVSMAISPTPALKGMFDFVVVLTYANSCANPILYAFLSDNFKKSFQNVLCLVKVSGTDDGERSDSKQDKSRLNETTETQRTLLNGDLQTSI

CCOc1cc(CN2CCC3(CC2)CC(=O)N(c2ccc(C(=O)O)cc2)C3)cc(OCC)c1-c1ccc(F)cc1.O=C(O)C(F)(F)F
half-life [1]: 1.9 h
Activity (Pancreatic islet [2]): Active
IC50 [3]: > 10 µM
Vd [4]: 2.38 L/kg
IC50 [5]: > 10 µM
half-life [6]: 16.5 h
concentration at 3 h [7]: 131 nM
Activity (Mus musculus [8]): Active
Activity (Pancreatic islet [9]): inactive
Activity (Mus musculus [10]): Active
Activity (Mus musculus [11]): 59%
concentration at 3 h [12]: 4 nM
bioavailability [13]: 72%
Activity (Mus musculus [14]): 84 - 94%
IC50 [15]: > 15 µM
Vd [16]: 1.39 L/kg
Activity (Pancreatic islet [17]): inactive
Activity (Mus musculus [18]): 23%
Fu [19]: 2.2%
Cp(f) [20]: 0.2 nM
Cp(f) [21]: 1.6 nM
Activity (Mus musculus [22]): Active
Activity [23]: Not Active
